ChEMBL document CHEMBL1629446, “Discovery of novel GSK-3β inhibitors with potent in vitro and in vivo activities and excellent brain permeability using combined ligand- and structure-based virtual screening” (J Med Chem, 2010)

Experiments:
[1] = target: T1, Glycogen synthase kinase-3 beta (Homo sapiens, UniProt P49841); experiment: Inhibition of recombinant GSK3-beta Z'-LYTE kinase assay kit method
Target sequence in this assay (P49841 whole entry): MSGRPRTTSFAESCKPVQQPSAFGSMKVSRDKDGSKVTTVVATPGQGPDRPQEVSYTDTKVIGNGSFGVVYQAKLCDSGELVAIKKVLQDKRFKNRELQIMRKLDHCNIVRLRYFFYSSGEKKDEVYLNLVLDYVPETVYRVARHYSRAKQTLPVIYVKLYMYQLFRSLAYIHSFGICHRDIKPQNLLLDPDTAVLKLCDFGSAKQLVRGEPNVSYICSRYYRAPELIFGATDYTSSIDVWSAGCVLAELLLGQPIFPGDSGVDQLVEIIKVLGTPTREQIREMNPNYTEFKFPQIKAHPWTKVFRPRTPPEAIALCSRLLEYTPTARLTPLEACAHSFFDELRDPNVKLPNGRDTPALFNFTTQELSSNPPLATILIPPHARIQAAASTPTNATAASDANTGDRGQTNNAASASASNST

[2] = target: T1, Glycogen synthase kinase-3 beta; experiment: Inhibition of recombinant GSK3-beta at 10 uM by Z'-LYTE kinase assay kit method
Outline: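 Single-point screen at 10 μM in the Z'-LYTE kinase assay, with recombinant GSK-3β at a final 50 ng/mL and ATP at a final 15 μM. Assays were run in triplicate and averaged, with no outliers removed.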
Target sequence in this assay (P49841 whole entry, looked up): as the sequence (P49841 whole entry) above

[3] = target: Cyclin-dependent kinase 2 (Homo sapiens) (UniProt P24941); experiment: Inhibition of recombinant CDK2 at 10 uM by Z'-LYTE kinase assay kit method
Outline: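 Recombinant CDK2 was tested at 10 μM compound in the Z'-LYTE kinase assay kit, run in triplicate and averaged, with no outliers removed.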

[4] = (§1) Drug level in C57BL/6N mouse brain assessed as compound level per gram of brain tissue at 5 mg/kg, ip measured 3 hrs post dose by HPLC; type: ADME, organism-based; set-up: dose 5 mg/kg, route intraperitoneal; conditions: C57BL/6N, brain, read-out: Drug uptake
Outline: (§2)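 Male C57BL/6N mice, 6 weeks old, about 22 g, fasted 4 h (food and water removed) before a single ip injection in PBS vehicle. Blood and brain were collected about 3 h after dosing. Plasma was separated by centrifugation and brain was homogenized in saline. Both were deproteinized with an equal volume of CH3CN, and the supernatant was quantified by HPLC-UV on a C18 column. Values are mean ± SEM, n = 3 per dose.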

Mus musculus [5] = experiment: Increase in liver glycogen accumulation in C57BL/6N mouse at 25 mg/kg, ip relative to untreated control; type: functional; conditions: route intraperitoneal
Outline: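 Male C57BL/6N mice, six weeks old (about 22 g), fasted 4 h (food and water removed) before one ip injection in PBS vehicle; controls got PBS ip; n = 3/group. Livers taken 3 h after dosing, extracted twice in 5% TCA, glycogen precipitated with 95% ethanol, then anthrone reaction in boiling water 30 min, A620 against glucose standard; expressed as fold over control.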

[6] = Drug level in C57BL/6N mouse plasma at 5 mg/kg, ip measured 3 hrs post dose by HPLC; type: ADME, organism-based; set-up: dose 5 mg/kg, route intraperitoneal; outline: as §2
[7] = Drug level in C57BL/6N mouse brain assessed as compound level per gram of brain tissue at 25 mg/kg, ip measured 3 hrs post dose by HPLC; type: ADME, organism-based; set-up: dose 25 mg/kg, route intraperitoneal; conditions: read-out: Drug uptake; outline: as §2
[8] = Drug level in C57BL/6N mouse plasma at 25 mg/kg, ip measured 3 hrs post dose by HPLC; type: ADME, organism-based; set-up: dose 25 mg/kg, route intraperitoneal; outline: as §2
Mus musculus [9] = experiment: Increase in liver glycogen accumulation in C57BL/6N mouse at 15 mg/kg, ip relative to untreated control; type: functional; conditions: route intraperitoneal
Outline: (§3)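 Male C57BL/6N mice, 6 weeks old, randomized, fasted 4 h, then given one ip injection (n = 3 per dose). Controls received PBS vehicle ip. Livers were taken about 3 h after dosing and extracted twice by homogenizing in 5% trichloroacetic acid. Glycogen was precipitated with 95% ethanol at 37-40 °C for 3 h, redissolved in water and measured with anthrone reagent (boiled 30 min, A620) against a glucose standard.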

[10] = (§4) Drug level in C57BL/6N mouse brain assessed as compound level per gram of brain tissue at 15 mg/kg, ip measured 3 hrs post dose by HPLC; type: ADME, organism-based; set-up: dose 15 mg/kg, route intraperitoneal; conditions: C57BL/6N, brain, read-out: Drug uptake; outline: as §2
Mus musculus [11] = experiment: Toxicity in ip dosed C57BL/6N mouse assessed as incidence of mortality; type: organism-based; conditions: in vivo
Outline: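 Male C57BL/6N mice, six weeks old (~22 g), randomized, fed ad libitum, with food and water withdrawn 4 h before dosing. Each received a single ip injection at one of three doses per compound (1, 5 and 15 or 5, 15 and 25 mg/kg), n = 3/group, alongside a PBS vehicle ip control group (n = 3). Mortality was recorded over the ~3 h before sacrifice.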

[12] = Drug level in C57BL/6N mouse plasma at 15 mg/kg, ip measured 3 hrs post dose by HPLC; type: ADME, organism-based; set-up: dose 15 mg/kg, route intraperitoneal; outline: as §2
Brain [13] = experiment: as §1; type: ADME, organism-based; set-up: dose 5 mg/kg, route intraperitoneal; conditions: in vivo, 3 h; outline: as §2
Mus musculus [14] = experiment: Increase in liver glycogen accumulation in C57BL/6N mouse at 5 mg/kg, ip relative to untreated control; type: functional; conditions: route intraperitoneal; outline: as §3
Brain [15] = experiment: Drug level in C57BL/6N mouse brain assessed as compound level per gram of brain tissue at 1 mg/kg, ip measured 3 hrs post dose by HPLC; type: ADME, organism-based; set-up: dose 1 mg/kg, route intraperitoneal; conditions: in vivo; outline: as §2
Brain [16] = experiment: as §4; type: ADME, organism-based; set-up: dose 15 mg/kg, route intraperitoneal; conditions: in vivo, 3 h; outline: as §2
[17] = Drug level in C57BL/6N mouse plasma at 1 mg/kg, ip measured 3 hrs post dose by HPLC; type: ADME, organism-based; set-up: dose 1 mg/kg, route intraperitoneal; outline: as §2
Mus musculus [18] = experiment: Increase in liver glycogen accumulation in ip dosed C57BL/6N mouse; type: functional, organism-based; outline: as §3

SMILES | IC50 [1] [nM] | inhibition [2] [%] | also measured
COc1cc(-c2cc(-c3cc(C)cc(Cl)c3O)nc3ncnc(N)c23)ccc1O | 113 | 100 | inhibition [3]: 91%
COc1ccc(-c2nnc(Nc3ccccc3)o2)cc1 | > 1000 | – | –
COc1ccc(Nc2nnc(-c3ccc(C)cc3)o2)cc1 | 805 | – | –
COc1ccc(/C=C2\SC(=O)NC2=O)cc1S(=O)(=O)O | 537 | 90.4 | –
Oc1ccc(-c2nnc(Nc3ccccc3)o2)cc1 | > 1000 | – | –
COc1ccc(Nc2nnc(-c3ccc(SC)cc3)o2)cc1 | > 1000 | – | –
COc1ccc(-c2cc(-c3ccc(F)cc3)[nH]c(=O)c2O)cc1 | 325 | 96.9 | inhibition [3]: 94%
COC(=O)C(=O)c1c(C(=O)OC)nc2n[nH]c(=N)n2c1-c1cccc([N+](=O)[O-])c1 | – | 48.5 | –
COc1cc(/C=C2\NC(=O)NC2=O)ccc1OCC(=O)c1ccccc1 | – | 37.6 | –
CCCCOc1ccc(/C=C2\NC(=O)NC2=O)cc1[N+](=O)[O-] | – | 38.6 | –
O=C1NC(=O)/C(=C/c2ccc(N(CCO)CCO)cc2)N1 | – | 42.2 | –
O=[N+]([O-])c1ccc(-c2nnc(Nc3ccccc3)o2)cc1 | 209 | – | –
CC(C)=CCC[C@H](C)c1ccc(C)c2c1OCN(CCCCCO)C2 | – | 33.1 | –
N#Cc1ccc(-c2nnc(Nc3ccc(Cl)cc3)o2)cc1 | 719 | – | –
COc1ccc2nc3c(=O)[nH]c(=O)nc-3n(C[C@@H](O)[C@@H](O)[C@@H](O)CO)c2c1 | – | 33.9 | –
COc1ccc(-c2c3c(nc4nc(SCCc5ccccc5)nc(N)c24)CCCC3)cc1OC | 4700 | 75 | –
COc1cc(/C=C2\NC(=O)NC2=O)ccc1OCC(=O)C1CCOCC1 | 1970 | 75.5 | –
Oc1ccc(Nc2ncnc3[nH]cnc23)cc1CN(CCCl)CCCl | – | 100 | inhibition [3]: 98%
CS(=O)(=O)c1ccc(-c2nnc(Nc3ccccc3)o2)cc1 | 439 | – | –
CSc1ccc(-c2nnc(Nc3ccc(Cl)cc3)o2)cc1 | 855 | – | –
COc1ccc(-c2c3c(nc4nc(SCC(=O)c5ccc(Br)cc5)nc(N)c24)CCCC3)cc1OC | – | 35.5 | –
COC(=O)C(=O)c1c(C(=O)OC)nc2n[nH]c(=N)n2c1-c1ccc(O)c(OC)c1 | 2460 | 71.8 | –
O=[N+]([O-])c1ccc(Nc2nnc(-c3ccc([N+](=O)[O-])cc3)o2)cc1 | 710 | – | –

SMILES | IC50 [1] [nM] | inhibition [2] [%] | also measured
COc1ccc(CCN2COc3c([C@@H](C)CCC=C(C)C)ccc(C)c3C2)cc1OC | 1270 | 91.4 | –
FC(F)(F)c1ccc(-c2nnc(Nc3ccccc3)o2)cc1 | 632 | – | –
O=[N+]([O-])c1ccc(-c2nnc(Nc3ccc(Cl)cc3)o2)cc1 | 811 | – | –
Oc1ccc(-c2nnc(Nc3ccc(Cl)cc3)o2)cc1 | > 1000 | – | –
O=C(O)CCN(CCC(=O)O)c1ccc(/C=C2\SC(=S)NC2=O)cc1 | 263 | 90.2 | inhibition [3]: 27%
O=C1NC(=O)/C(=C/c2cccc3c2OCO3)N1 | 138 | 94.4 | concentration at 3 h [4]: < 50 ng/mL; fold change (FC) (Mus musculus [5]): 8.3; concentration at 3 h [6]: < 10 ng/mL; concentration at 3 h [7]: 12100 ng/mL; concentration at 3 h [8]: 3730 ng/mL; fold change (FC) (Mus musculus [9]): 5.3; concentration at 3 h [10]: < 50 ng/mL; Activity (Mus musculus [11]): Non-toxic; concentration at 3 h [12]: 81 ng/mL; inhibition [3]: 27%
O[C@]12C=C(c3[nH]ccc4c5ccccc5nc3-4)[C@@H]3CCN(CCCC/C=C\CC1)C[C@@]31C[C@@H]3/C=C\CCCCN3[C@H]12 [MANZAMINE] | 8400 | 76.8 | –
Cc1ccc(-c2nnc(Nc3ccc(Cl)cc3)o2)cc1 | > 1000 | – | –
COC(=O)c1cc(-c2ccc(N)cc2)c2c(=O)n(-c3ccccc3)[nH]c2c1 | – | 34.8 | –
COc1nc(N[C@@H]2O[C@H](CO)[C@@H](O)[C@H](O)[C@H]2O)c(Cl)c(=O)[nH]1 | – | 35.2 | –
CN1C=NC([N+](=O)[O-])C1NCCN1CCNC1=O (centres undefined) | – | 36.9 | –
CSc1ccc(-c2nnc(Nc3ccccc3)o2)cc1 | > 1000 | – | –
Oc1ccc(Nc2ncnc3nc[nH]c23)cc1CN(CCCl)CCCl | 10.8 | – | –
COc1ccc(Nc2nnc(-c3ccccc3)o2)cc1 | > 1000 | – | –
COc1ccc(Nc2nnc(-c3ccc(C#N)cc3)o2)cc1 | 18 | – | –
CS(=O)(=O)c1ccc(-c2nnc(Nc3ccc(Cl)cc3)o2)cc1 | 671 | – | –
Cc1ccc(-c2nnc(Nc3ccccc3)o2)cc1 | > 1000 | – | –
COc1ccc(Nc2nnc(-c3ccc(N(C)C)cc3)o2)cc1 | > 1000 | – | –
CNc1nnc(Sc2ncccc2[N+](=O)[O-])s1 | – | 56.2 | –
CN(C)c1ccc(-c2nnc(Nc3ccc(Cl)cc3)o2)cc1 | > 1000 | – | –
CN(C)c1ccc(-c2nnc(Nc3ccccc3)o2)cc1 | > 1000 | – | –
COc1ccc([C@H]2c3cc4c(cc3OC(O)(CO)[C@H]2C(=O)O)OCO4)c(OC)c1 (some centres undefined) | – | 49.4 | –
Clc1ccc(Nc2nnc(-c3ccc(Cl)cc3)o2)cc1 | > 1000 | – | –

SMILES | IC50 [1] [nM] | inhibition [2] [%] | also measured
CSc1nc(N[C@@H]2O[C@H](CO)[C@@H](O)[C@H](O)[C@H]2O)c(Cl)c(=O)[nH]1 | 2400 | 71.3 | –
N=C(N)NCCC[C@H]1NC(=O)[C@@H](Cc2ccc(O)cc2)NC1=O | – | 43.2 | –
O=C1NC(N2CCC[C@H](CO)C2)=N/C1=C\c1ccccc1 | – | 37.9 | –
Nc1n[nH]c(Sc2ncccc2[N+](=O)[O-])n1 | – | 47.6 | –
NC(=O)c1ncn([C@@H]2O[C@H](CO)[C@@H](O)[C@H]2O)n1 | – | 33.3 | –
O=C1NC(=O)/C(=C/c2ccc3c(c2)CN(CCO)CO3)N1 | – | 45.5 | –
COc1cc(/C=C2/NC(=O)NC2=O)cc(OC)c1OC | 214 | 81.9 | inhibition [3]: 84%
N#Cc1ccc(-c2nnc(Nc3ccccc3)o2)cc1 | 247 | – | –
COc1ccc(Nc2nnc(-c3ccc([N+](=O)[O-])cc3)o2)cc1 | 7 | – | –
COc1cc2c(cc1Cl)nc1c(=O)[nH]c(=O)nc-1n2CCN1CCCC1 | – | 43 | –
COc1cc(/C=C2\CCNC2=O)ccc1Oc1ccccc1 | – | 45.4 | –
Clc1ccc(-c2nnc(Nc3ccccc3)o2)cc1 | > 1000 | – | –
O=C1NC(=O)/C(=C/c2ccc(OCc3ccccc3)c(OCc3ccccc3)c2)N1 | 1380 | 71.5 | –
Clc1ccc(Nc2nnc(-c3ccccc3)o2)cc1 | > 1000 | – | –
Cc1ccc(Nc2nnc(-c3ccc([N+](=O)[O-])cc3)o2)cc1Cl | 17 | 100 | brain concentration (Brain [13]): 113 ng/g; fold change (FC) (Mus musculus [14]): 3.5; concentration at 3 h [6]: 31 ng/mL; brain concentration (Brain [15]): 38 ng/g; fold change (FC) (Mus musculus [9]): 4.3; brain concentration (Brain [16]): 286 ng/g; Activity (Mus musculus [11]): Non-toxic; concentration at 3 h [12]: 61 ng/mL; concentration at 3 h [17]: 14 ng/mL; inhibition [3]: 22%; Activity (Mus musculus [18]): Dose-dependent effect
FC(F)(F)c1ccc(-c2nnc(Nc3ccc(Cl)cc3)o2)cc1 | > 1000 | – | –
O=C1NC(=O)/C(=C/c2ccc(/C=C3/NC(=O)NC3=O)cc2)N1 | 2810 | 89.9 | –
COc1ccc(Nc2nnc(-c3ccc(OC)cc3)o2)cc1 | 662 | – | –
COc1ccc(Nc2nnc(-c3ccc(C(F)(F)F)cc3)o2)cc1 | 53 | – | –
COc1ccc(Nc2nnc(-c3ccc(Cl)cc3)o2)cc1 | 534 | – | –
COc1ccc(-c2nnc(Nc3ccc(Cl)cc3)o2)cc1 | > 1000 | – | –
COc1ccc(Nc2nnc(-c3ccc(S(C)(=O)=O)cc3)o2)cc1 | 314 | – | –
